Data on 7 molecules can be found in ChEMBL document CHEMBL3102810, “Alkylamino derivatives of pyrazinamide: synthesis and antimycobacterial evaluation” (Bioorg Med Chem Lett, 2014).

Data set [1] deals with Staphylococcus epidermidis. The experiment in a line: Antibacterial activity against Staphylococcus epidermidis H 6966/08 after 48 hrs by microdilution broth method. It is filed as functional. The note with it: for MIC95: H 6966/08, 48 h. The essentials: (§1)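 Antibacterial screen with compound concentrations up to a highest level of 500 µM. Results expressed as MIC in µM.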
In general terms: Dilution methods test growth across graded concentrations, often in twofold steps.

Data set [2] concerns Staphylococcus epidermidis. Kind of data set: Antibacterial activity against Staphylococcus epidermidis H 6966/08 after 24 hrs by microdilution broth method. As to conditions: H 6966/08, 24 h. It is filed as functional. Put shortly:
as §1

For data set [3], the system named is Klebsiella pneumoniae. Kind of data set: Antibacterial activity against Klebsiella pneumoniae D 11750/08 after 24 to 48 hrs by microdilution broth method. It is filed as functional, organism-based. Put shortly:
as §1

The test system of another data set is Candida albicans. Kind of data set: Antifungal activity against Candida albicans ATCC 44859 after 72 to 120 hrs by microdilution broth method. It is filed as functional, organism-based.
The subject of data set [4] is Trichophyton mentagrophytes. Kind of data set: Antifungal activity against Trichophyton mentagrophytes 445 after 72 to 120 hrs by microdilution broth method. It is filed as functional, organism-based.
Another data set has as its system Trichosporon asahii. Kind of data set: Antifungal activity against Trichosporon asahii 1188 after 72 to 120 hrs by microdilution broth method. It is filed as functional, organism-based.
Data set [5] concerns Trichophyton mentagrophytes. Kind of data set: Antifungal activity against Trichophyton mentagrophytes after 72 to 120 hrs by microdilution broth method. It is filed as functional, organism-based.
The next data set has as its system Candida tropicalis. The experiment in a line: Antifungal activity against Candida tropicalis 156 after 72 to 120 hrs by microdilution broth method. It is filed as functional, organism-based.
The next data set relates to Lichtheimia corymbifera. Kind of data set: Antifungal activity against Absidia corymbifera 272 after 72 to 120 hrs by microdilution broth method. It is filed as functional, organism-based.
The subject of a further data set is Aspergillus fumigatus. The experiment in a line: Antifungal activity against Aspergillus fumigatus 231 after 72 to 120 hrs by microdilution broth method. It is filed as functional, organism-based.
Data set [6] has as its system Staphylococcus epidermidis. The experiment in a line: Antibacterial activity against methicillin-resistant Staphylococcus epidermidis H 5996/08 after 24 to 48 hrs by microdilution broth method. It is filed as functional, organism-based.
A further data set deals with Escherichia coli. Kind of data set: Antibacterial activity against Escherichia coli CCM 4517 after 24 to 48 hrs by microdilution broth method. It is filed as functional, organism-based. The essentials: as §1
Data set [7] can be described thus: Lipophilicity, log K of the compound by HPLC analysis. It is filed as physicochemical.
In a further data set the test system is Pichia kudriavzevii. The experiment in a line: Antifungal activity against Candida krusei E28 after 72 to 120 hrs by microdilution broth method. It is filed as functional, organism-based.
Data set [8] relates to Mycobacterium tuberculosis. Kind of data set: Antimycobacterial activity against Mycobacterium tuberculosis H37Rv CNCTC My 331/88 after 5 days by microplate alamar blue assay. It is filed as functional. The note with it: H37Rv CNCTC My 331/88, 120 h. Put shortly: (§2)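 Microplate alamar blue assay run at pH 5.6, using conditions optimized for pyrazinamide. Strains came from the Czech National Collection of Type Cultures. MIC was read in µg/mL and converted to µM using molecular weight.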

Data set [9] concerns Mycobacterium avium. The experiment in a line: Antimycobacterial activity against pyrazinamide-resistant Mycobacterium avium CNCTC My 80/72 after 5 days by microplate alamar blue assay. It is filed as functional. As to conditions: CNCTC My 80/72, 120 h. Put shortly:
as §2
A general note: Alamar Blue is a resazurin reagent that responds to reducing activity.

For data set [10], the system named is Mycobacterium avium. The experiment in a line: Antimycobacterial activity against pyrazinamide-resistant Mycobacterium avium CNCTC My 152/73 after 5 days by microplate alamar blue assay. It is filed as functional. As to conditions: CNCTC My 152/73, 120 h. Put shortly:
as §2

Another data set deals with Enterococcus sp. Kind of data set: Antibacterial activity against Enterococcus sp. J 14365/08 after 24 to 48 hrs by microdilution broth method. It is filed as functional, organism-based. Put shortly: as §1
The test system of another data set is Pseudomonas aeruginosa. Kind of data set: Antibacterial activity against Pseudomonas aeruginosa CCM 1961 after 24 to 48 hrs by microdilution broth method. It is filed as functional, organism-based. Put shortly:
as §1

A further data set has as its system Staphylococcus aureus. The experiment in a line: Antibacterial activity against Staphylococcus aureus CCM 4516/08 after 24 to 48 hrs by microdilution broth method. It is filed as functional, organism-based. Put shortly:
as §1

The subject of another data set is Nakaseomyces glabratus. Kind of data set: Antifungal activity against Candida glabrata 20/I after 72 to 120 hrs by microdilution broth method. It is filed as functional, organism-based.
Data set [11] concerns Mycobacterium kansasii. The experiment in a line: Antimycobacterial activity against pyrazinamide-resistant Mycobacterium kansasii CNCTC My 235/80 after 5 days by microplate alamar blue assay. It is filed as functional. The note with it: CNCTC My 235/80, 120 h. The essentials: as §2
The test system of data set [12] is Klebsiella pneumoniae. The experiment in a line: Antibacterial activity against ESBL positive Klebsiella pneumoniae J 14368/08 after 24 to 48 hrs by microdilution broth method. It is filed as functional, organism-based. The essentials: as §1
The nature of data set [13]: Selectivity index, ratio of IC50 for human HepG2 cells to MIC for Mycobacterium tuberculosis H37Rv CNCTC My 331/88. It is filed as toxicity, cell-based. The note with it: read-out: Selectivity Index. The essentials:
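HepG2 human liver cell viability was measured by a colorimetric tetrazolium-reduction assay, and IC50 was derived from the toxicity curves. MIC against M. tuberculosis H37Rv came from the alamar blue microplate assay at pH 5.6. SI = IC50/MIC, both in molar units.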

Data set [14] has as its system Staphylococcus epidermidis. The experiment in a line: Antibacterial activity against Staphylococcus epidermidis H 6966/08 up to 500 uM after 24 to 48 hrs by microdilution broth method. It is filed as functional, organism-based. The essentials:
as §1

In another data set the test system is HepG2. The experiment in a line: Cytotoxicity against human HepG2 cells after 24 hrs. It is filed as cell-based. As to conditions: HepG2, 24 h. The essentials: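 HepG2 human liver cells; loss of viability measured by a colorimetric tetrazolium-reduction assay. IC50 derived from the toxicity curves. Where limited solubility in the culture medium capped the tested concentration, only an estimate of the toxic concentration was given.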

In data set [15] the test system is Mycobacterium tuberculosis. Kind of data set: Antimycobacterial activity against pyrazinamide-sensitive Mycobacterium tuberculosis. It is filed as functional.
In data set [16] the test system is Mycobacterium kansasii. The experiment in a line: Antimycobacterial activity against pyrazinamide-resistant Mycobacterium kansasii. It is filed as functional.
The test system of data set [17] is Mycobacterium avium. The experiment in a line: Antimycobacterial activity against pyrazinamide-resistant Mycobacterium avium. It is filed as functional.
The test system of data set [18] is Mycolicibacterium smegmatis. The experiment in a line: Antimycobacterial activity against pyrazinamide-resistant Mycobacterium smegmatis. It is filed as functional.
The subject of data set [19] is Mycolicibacterium fortuitum. Kind of data set: Antimycobacterial activity against pyrazinamide-resistant Mycobacterium fortuitum. It is filed as functional.

≈ marks a conversion by molar mass, not a printed value. Calls of active or inactive are those of the source.

In the case of `NC[C@@H]1O[C@H](O[C@H]2[C@@H](O)[C@H](O[C@@H]3[C@@H](O)[C@H](N)C[C@H](N)[C@H]3O[C@H]3O[C@H](CN)[C@@H](O)[C@H](O)[C@H]3N)O[C@@H]2CO)[C@H](N)[C@@H](O)[C@@H]1O` [FRAMYCETIN], the values for the MIC95 in data set [1] and in data set [2] were 15.6 µM (≈ 9.6 µg/mL) and 7.81 µM (≈ 4.8 µg/mL), respectively.
By MIC is commonly meant the smallest concentration in the dilution series that meets the test's criterion for growth inhibition. A low value points to inhibition by little substance. Consider `CCCCCCNc1cncc(C(N)=O)n1`, for which the result (with Klebsiella pneumoniae [3]; with Candida albicans; in [4]; in the data set with Trichosporon asahii; in [5]; in the data set on Candida tropicalis) was inactive. The outcome (with Lichtheimia corymbifera; in the data set with Aspergillus fumigatus; in data set [6]; in the data set on Escherichia coli; with Pichia kudriavzevii; with Enterococcus sp.) was inactive. In addition, the outcome in the data set with Pseudomonas aeruginosa, with Staphylococcus aureus, with Nakaseomyces glabratus and in the data set on Klebsiella pneumoniae [12] was inactive. For the same molecule, the MIC95 is 125 µM (≈ 27.8 µg/mL) in [1] and 62.5 µM (≈ 13.9 µg/mL) in data set [2]. Also, the “log K” value in [7] was 0.2051. For the same molecule, the MIC in data set [8] was 100 µg/mL; with Mycobacterium avium [9], greater than 100 µg/mL; in the data set on Mycobacterium avium [10], greater than 100 µg/mL; with Mycobacterium kansasii [11], greater than 100 µg/mL.
As a reminder, the IC50 is the concentration that gives 50% inhibition. A low value points to greater potency in that assay. With `CCCCCCCCNc1cnc(C(N)=O)cn1`, the outcome (in the data set on Klebsiella pneumoniae [3]; in the data set with Candida albicans; in data set [4]; with Trichosporon asahii; in data set [5]; with Candida tropicalis) was inactive. In addition, the result (in the data set with Lichtheimia corymbifera; in data set [14]; in data set [1]; with Aspergillus fumigatus; in data set [6]; in the data set with Escherichia coli) was inactive. In addition, the outcome in the data set on Pichia kudriavzevii, in the data set with Enterococcus sp., with Pseudomonas aeruginosa, with Staphylococcus aureus, with Nakaseomyces glabratus and in the data set on Klebsiella pneumoniae [12] was inactive. In addition, the selectivity ratio in data set [13] was greater than 10. In addition, the “log K” value in data set [7] came out at 0.693. This molecule also came in with an IC50 with HepG2 greater than 250 µM. The minimum inhibitory concentration (MIC) in data set [8] was 25 µM; with Mycobacterium avium [9], greater than 100 µg/mL; in the data set with Mycobacterium avium [10], greater than 100 µg/mL; against Mycobacterium kansasii [11], 25 µM.
With `CCCCCCCNc1cnc(C(N)=O)cn1`, the result (with Klebsiella pneumoniae [3]; with Candida albicans; in data set [4]; with Trichosporon asahii; in data set [5]; in the data set with Candida tropicalis) was inactive. Further, the result (in the data set with Lichtheimia corymbifera; in [14]; in [1]; in the data set with Aspergillus fumigatus; in [6]; in the data set with Escherichia coli) was inactive. In addition, the result in the data set on Pichia kudriavzevii, with Enterococcus sp., with Pseudomonas aeruginosa, with Staphylococcus aureus, in the data set on Nakaseomyces glabratus and with Klebsiella pneumoniae [12] was inactive. Also, the selectivity ratio in data set [13] is greater than 4.7. For the same molecule, the “log K” value in data set [7] is on record as 0.4658. Also, the 50% inhibitory concentration (IC50) with HepG2 is greater than 250 µM. The MIC was 53 µM in data set [8], greater than 100 µg/mL in the data set with Mycobacterium avium [9], greater than 100 µg/mL with Mycobacterium avium [10] and 53 µM against Mycobacterium kansasii [11].
On to `CC1(C)S[C@@H]2[C@H](NC(=O)Cc3ccccc3)C(=O)N2[C@H]1C(=O)O` [PENICILLIN G], for which the results for the MIC95 in data set [1] and in data set [2] were 250 µM (≈ 83.6 µg/mL) and 125 µM (≈ 41.8 µg/mL), respectively.
`O=C(O)c1cn(C2CC2)c2cc(N3CCNCC3)c(F)cc2c1=O` [CIPROFLOXACIN]: the MIC95 in data set [1] and in data set [2] was 250 µM (≈ 82.8 µg/mL) throughout.
Regarding `NC(=O)c1cnc(Cl)cn1`, the MIC in data set [15] was 8 µg/mL (≈ 50.8 µM); against Mycobacterium kansasii [16], 8 µg/mL (≈ 50.8 µM); in data set [8], 317 µM; in the data set with Mycobacterium avium [9] it was greater than 100 µg/mL; in the data set on Mycobacterium avium [10], greater than 100 µg/mL; in the data set with Mycobacterium avium [17], 8 µg/mL (≈ 50.8 µM). Further, the MIC in [18] turned out to be 8 µg/mL (≈ 50.8 µM); against Mycobacterium kansasii [11], 79 µM; in data set [19], 8 µg/mL (≈ 50.8 µM). In addition, the result (in the data set with Klebsiella pneumoniae [3]; in the data set with Candida albicans; in data set [4]; with Trichosporon asahii; in [5]; in the data set on Candida tropicalis) was inactive. The result (in the data set with Lichtheimia corymbifera; in data set [14]; in data set [1]; in the data set with Aspergillus fumigatus; in [6]; in the data set on Escherichia coli) was inactive. Further, the result with Pichia kudriavzevii, in the data set with Enterococcus sp., in the data set on Pseudomonas aeruginosa, in the data set with Staphylococcus aureus, in the data set with Nakaseomyces glabratus and in the data set with Klebsiella pneumoniae [12] was inactive. Moreover, in [13], the selectivity ratio is 5. Besides, the “log K” value in data set [7] is given as -0.3891. The molecule also showed an IC50 in the data set with HepG2 of 1600 µM.
